Source: the RNAGym collection of RNA variant scans (doi:10.1126/science.aae0568)
This sample holds only a part of the variants without activity.

B1: tRNA (parent)
chain: GUUCCGUUGGCGUAAUGGUAACGCGUCUCCCUCCUAAGGAGAAGACUGCGGGUUCGAGUCCCGUACGGAACG

Variants of: B1
Experiment: yeast fitness relative to wild type (ratio to wild type); higher = fitter; tRNA-Arg(CCU), competitive growth, 37 C, YPD
In short: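 Changes in genotype frequencies gave Darwinian fitness relative to wild type. Frequencies were read by 100-nucleotide paired-end sequencing of gene amplicons before and after pooled Saccharomyces cerevisiae strains, carrying tRNA-Arg(CCU) gene variants at the native locus, were competed in YPD at 37°C for 24 hours in six replicates. A genotype was kept only with ≥ 100 starting reads, and estimates < 0.5 were set to 0.5.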

Variant	yeast fitness
U2A A14C A20G A36G C55U G68C	0.595
U2A A14C C30U C34G	≤ 0.5
U2A A14C C30U C34G A45U	≤ 0.5
U2A A14C C30U C34G G51A	≤ 0.5
U2A A14C G48C	≤ 0.5
U2A A14C G50A G63C	≤ 0.5
U2A A14G A37U U54A	≤ 0.5
U2A A14G C22G C30G U47A	≤ 0.5
U2A A14G G25C U47C G48C	0.573
U2A A14U	0.682
U2A A14U A21G C46G A57U C66U	0.56
U2A A14U C24U U32G	0.672
U2A A14U C29G G44C	0.534
U2A A14U C46U	0.595
U2A A15C	0.685
U2A A15C A69C	≤ 0.5
U2A A15C C30G	≤ 0.5
U2A A15C C30G G67C	≤ 0.5
U2A A15C G58C	≤ 0.5
U2A A15C U47C	≤ 0.5
U2A A15G A37U C49G	≤ 0.5
U2A A15G C29U G41A	≤ 0.5
U2A A15G C31G A40U C60G G67A	≤ 0.5
U2A A15U	0.753

Variant	yeast fitness
U2A A15U C27U C30A G41C C49A C55G C61A	≤ 0.5
U2A A15U C34A G39C A40C G56C C61G C62G G68C	≤ 0.5
U2A A15U G17C G51A	≤ 0.5
U2A A20C	0.928
U2A A20C A37G	0.529
U2A A20C A40G	0.633
U2A A20C A69C	0.78
U2A A20C C27U G58C A69C	≤ 0.5
U2A A20C C55U	0.582
U2A A20C G48C G67C	≤ 0.5
U2A A20C G68U	1.01
U2A A20G	0.838
U2A A20G A69C	0.688
U2A A20G C24G C30G	≤ 0.5
U2A A20G C27G	≤ 0.5
U2A A20G C29A A45U	0.538
U2A A20G C31A A43U C61A	≤ 0.5
U2A A20G C34A C49U	≤ 0.5
U2A A20G C49U	0.605
U2A A20G C55G	0.537
U2A A20U A21C C27U C33A A70C	0.528
U2A A20U C30A A36U C60U A69C	≤ 0.5
U2A A20U C34A C61U A65U	≤ 0.5
U2A A20U U53A C60A	0.558

Variant	yeast fitness
U2A A21C C24A C33A G48C	≤ 0.5
U2A A21C C29U G51A	0.574
U2A A21C C29U G52C	≤ 0.5
U2A A21C C30A C49A	≤ 0.5
U2A A21C C31G A43C	≤ 0.5
U2A A21G A36U	0.624
U2A A21G C29G C49A G67A	≤ 0.5
U2A A21G C29U A40U A69U	0.59
U2A A21G C29U A40U C49G	≤ 0.5
U2A A21G C29U A40U G63A A69U	≤ 0.5
U2A A21G G41A A43G	≤ 0.5
U2A A21G G44C U59G C61U	≤ 0.5
U2A A21U	0.686
U2A A21U A42G	≤ 0.5
U2A A21U G50A	≤ 0.5
U2A A21U U54A G56C	0.646
U2A A36C	0.518
U2A A36C A45C C55G C62A G68A	≤ 0.5
U2A A36G C49A	≤ 0.5
U2A A36U	0.596
U2A A37C A57C C60U	≤ 0.5
U2A A37G	0.659
U2A A37G C55U	≤ 0.5
U2A A40G	0.932

Variant	yeast fitness
U2A A40U A65C	≤ 0.5
U2A A40U G48A	0.681
U2A A42C	0.818
U2A A42G	0.74
U2A A42G A43G G50A	0.541
U2A A42G C61U G63A	≤ 0.5
U2A A42U	0.864
U2A A43G	0.988
U2A A43U	0.956
U2A A45C	0.933
U2A A45C A65C	0.764
U2A A45C A65U	0.624
U2A A45C A70C	0.758
U2A A45C C55A	≤ 0.5
U2A A45U C62G	≤ 0.5
U2A A57C	0.607
U2A A57U C61U C66G	≤ 0.5
U2A A65G	0.938
U2A A65U	0.812
U2A A70C	1
U2A C4A C22A C55U	≤ 0.5
U2A C4A C34A A43C C46U	≤ 0.5
U2A C4A C46G G52A A70U	≤ 0.5
U2A C4A G6A C29G A57G	≤ 0.5

Variant	yeast fitness
U2A C4A G18C U47A C55U	0.793
U2A C4A U13C A42G C61U	≤ 0.5
U2A C4A U19G	≤ 0.5
U2A C4G	0.838
U2A C4G A14U C60A	≤ 0.5
U2A C4G A42G A45U C66U	≤ 0.5
U2A C4G C5G G25A C30G C34A C49G	≤ 0.5
U2A C4G C34U	≤ 0.5
U2A C4G G9A G44A U54C	≤ 0.5
U2A C4G G38C A45U G50C G52A	0.849
U2A C4G G56A G58A A65C	≤ 0.5
U2A C4G U8A G12A G48A A69C	0.544
U2A C4U G10C C29U U32A A43U	≤ 0.5
U2A C4U G25C C49U C61U	0.581
U2A C4U G44C C61A	≤ 0.5
U2A C4U U8G C55G G68A	≤ 0.5
U2A C4U U28A C30U A57G	0.688
U2A C4U U28A C30U C60G C66G	≤ 0.5
U2A C5A	0.611
U2A C5A C11U C27G C60A	≤ 0.5
U2A C5A C29U C62U A70U	≤ 0.5
U2A C5A C30U A69U	≤ 0.5
U2A C5A C33U A57G C66G	≤ 0.5
U2A C5A C46U G50C	≤ 0.5

Variant	yeast fitness
U2A C5A C60A	≤ 0.5
U2A C5A G9C U16C G25C A65C	≤ 0.5
U2A C5A G50A	≤ 0.5
U2A C5A U53G	0.514
U2A C5A U64C	0.595
U2A C5G A14G C30G C46U	≤ 0.5
U2A C5G A14G C30G C46U C66A A70U	≤ 0.5
U2A C5G A14U U19A G23C C29A C66A	≤ 0.5
U2A C5G A37U C49U C61U	≤ 0.5
U2A C5G A42G	0.541
U2A C5G A42U	≤ 0.5
U2A C5G C11G A14U A15U U16C C29U	≤ 0.5
U2A C5G C11G A20G	≤ 0.5
U2A C5G C11G U19C A20G	≤ 0.5
U2A C5G C24U C30G	≤ 0.5
U2A C5G C24U C30G A70C	0.54
U2A C5G C24U C30G C49G C61G	≤ 0.5
U2A C5G C24U C30G C49U	≤ 0.5
U2A C5G C31U C66U	≤ 0.5
U2A C5G C66U	0.657
U2A C5G U8A C24U C61G C66U A69U	≤ 0.5
U2A C5G U8A C61A	≤ 0.5
U2A C5G U8A G44A G48A G50C	≤ 0.5
U2A C5G U53A C66U	≤ 0.5

Variant	yeast fitness
U2A C5U A15G C34U G41C C55A	≤ 0.5
U2A C5U A21U C30G A70U	≤ 0.5
U2A C5U C24U C34U A40C	≤ 0.5
U2A C5U C24U U54C G58A	0.569
U2A C5U C29G A37U	0.512
U2A C5U G23A A37G	0.689
U2A C5U G23A A37G A69G A70U	0.845
U2A C5U G41A	≤ 0.5
U2A C5U G48A	0.611
U2A C5U U47A G52A	≤ 0.5
U2A C5U U64C	1.06
U2A C11A	0.614
U2A C11A A14G C29U A65C	0.568
U2A C11A C24G U47G	≤ 0.5
U2A C11A C31U	≤ 0.5
U2A C11A G38C C60A	0.582
U2A C11G	0.647
U2A C11G A21G	0.567
U2A C11G A21G A37G	≤ 0.5
U2A C11G A21G A65G	≤ 0.5
U2A C11G A40U	0.544
U2A C11G C27G U54A C66U	≤ 0.5
U2A C11G C30A A57G	≤ 0.5
